# Assay results published in ChEMBL document CHEMBL3259611, “Suppression of inflammatory responses by handelin, a guaianolide dimer from Chrysanthemum boreale, via downregulation of NF-κB signaling and pro-inflammatory cytokine production” (J Nat Prod, 2014).
# Calls of active or inactive are those of the source. No cut-off for these calls is given here.
# Tests used:
# RAW264.7 [1] = test: Antiinflammatory activity in mouse RAW264.7 cells assessed as inhibition of LPS-induced PGE2 production administered 1 hr prior to LPS challenge measured after 20 hrs by EIA relative to control; assay type: functional, cell-based
# Outline: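 RAW 264.7 cells plated at 3 × 10^5 cells/mL, pretreated with compound for 1 h, then stimulated with 1 μg/mL LPS for 20 h. PGE2 in the supernatant was measured by immunoassay kit. Mean ± SD of triplicates.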
# [2] = target: Transcription factor p65 (Mus musculus) (UniProt Q04207); test: Inhibition of LPS-induced NFkappaB P65 protein nuclear translocation in mouse RAW264.7 cells at 10 uM after 30 mins by Western blotting analysis relative to control; assay type: cell-based
# Outline: (§1)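 Macrophages were exposed to compound for 30 min before LPS stimulation, with proteins extracted 30 min later. Nuclear extracts were prepared in Tris/KCl/NP-40 lysis buffer, then 420 mM NaCl buffer, and the cytosolic fraction was kept for IκB-α. Western blot on PVDF with ECL detection. Tests in triplicate; representative of three separate experiments.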
# RAW264.7 [3] = test: Antiinflammatory activity in mouse RAW264.7 cells assessed as inhibition LPS-induced IL-1beta mRNA expression at 10 uM after 4 hrs by RT-PCR analysis relative to control; assay type: functional
# Outline: (§2)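 RAW 264.7 cells stimulated with LPS (1 μg/mL) with or without compound for 4 h. Total RNA was isolated and cytokine mRNA was analysed by RT-PCR: 94 °C 4 min, then 25−30 cycles of 94/55/72 °C for 30 s each, then 72 °C 5 min. Products were run on 2% agarose and stained with SYBR-Safe. Triplicate, representative of three experiments.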
# JNK1/JNK2 (Mus musculus) = JNK1/JNK2 (Mus musculus) (UniProt Q91Y86+Q9WTU6); test: Inhibition LPS-induced JNK1/2 phosphorylation at Thr183/[…] in mouse RAW264.7 cells at 10 uM administered 30 mins prior to LPS challenge measured after 30 mins by Western blotting analysis; assay type: cell-based
# Outline: (§3)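 RAW 264.7 cells pretreated with compound for 30 min, then stimulated with LPS for 30 min. Protein extracts were Western blotted for phosphorylated ERK and JNK (SDS-PAGE, PVDF, ECL detection).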
# Mus musculus = test: Antiinflammatory activity in ICR mouse ear edema model assessed as inhibition of TPA-induced ear edema at 10 mg/kg, po administered 30 mins prior to TPA challenge measured after 4 hrs relative to vehicle-treated control; assay type: functional
# Outline: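 ICR mice (male, 18−20 g, 5 weeks old) dosed orally 30 min before TPA (1.0 μg in 20 μL acetone) was applied to inner and outer surfaces of the right ear. Killed by cervical dislocation after 4 h. Edema taken as the weight of a 5 mm punch biopsy of the right ear over the left. Ear homogenates were Western blotted for iNOS, COX-2 and IL-1β.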
# [4] = target: Transcription factor p65 (Mus musculus) (UniProt Q04207); test: Inhibition of LPS-induced NFkappaB P65 protein nuclear translocation in mouse RAW264.7 cells at 40 uM after 30 mins by Western blotting analysis relative to control; assay type: cell-based; outline: as §1
# [5] = target: T1, Nuclear factor NF-kappa-B p105 subunit (Mus musculus) (UniProt P25799); test: Inhibition of LPS-induced NFkappaB P50 protein nuclear translocation in mouse RAW264.7 cells at 40 uM after 30 mins by Western blotting analysis relative to control; assay type: cell-based; outline: as §1
# T1 sequence (whole entry): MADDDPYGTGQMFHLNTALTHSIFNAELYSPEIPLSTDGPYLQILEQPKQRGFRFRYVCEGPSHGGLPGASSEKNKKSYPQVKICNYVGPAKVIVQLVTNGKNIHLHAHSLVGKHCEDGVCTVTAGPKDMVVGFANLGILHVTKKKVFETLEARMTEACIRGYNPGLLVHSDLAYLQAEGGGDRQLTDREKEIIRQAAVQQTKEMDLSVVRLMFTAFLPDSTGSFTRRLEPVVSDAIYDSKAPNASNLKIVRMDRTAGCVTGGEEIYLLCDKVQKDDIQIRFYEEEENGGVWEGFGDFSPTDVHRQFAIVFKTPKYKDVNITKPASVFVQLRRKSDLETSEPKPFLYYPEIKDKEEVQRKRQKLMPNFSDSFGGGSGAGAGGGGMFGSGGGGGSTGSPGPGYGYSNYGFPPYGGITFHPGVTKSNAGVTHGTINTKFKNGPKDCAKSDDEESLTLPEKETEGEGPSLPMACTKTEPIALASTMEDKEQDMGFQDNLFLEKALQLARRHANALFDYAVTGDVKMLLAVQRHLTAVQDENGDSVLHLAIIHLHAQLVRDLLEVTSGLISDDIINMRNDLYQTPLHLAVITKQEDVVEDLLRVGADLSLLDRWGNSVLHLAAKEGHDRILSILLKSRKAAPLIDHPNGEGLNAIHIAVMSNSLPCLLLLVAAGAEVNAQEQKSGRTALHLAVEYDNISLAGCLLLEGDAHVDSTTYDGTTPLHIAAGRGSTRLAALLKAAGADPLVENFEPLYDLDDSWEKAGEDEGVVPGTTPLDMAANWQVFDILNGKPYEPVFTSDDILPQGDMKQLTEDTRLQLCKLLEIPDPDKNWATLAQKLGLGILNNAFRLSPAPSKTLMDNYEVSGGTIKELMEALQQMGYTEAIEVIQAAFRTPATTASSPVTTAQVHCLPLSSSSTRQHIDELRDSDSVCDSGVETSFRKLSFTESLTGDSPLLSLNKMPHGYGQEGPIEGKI
# RAW264.7 [6] = test: Inhibition of LPS-induced NFkappaB transcriptional activity in mouse RAW264.7 cells assessed as reduction of phosphorylated IkappaB-alpha level at 20 uM after 30 mins by Western blotting analysis relative to control; assay type: cell-based; outline: as §1
# RAW264.7 [7] = test: Antiinflammatory activity in mouse RAW264.7 cells assessed as inhibition LPS-induced IL-1beta mRNA expression at 40 uM after 4 hrs by RT-PCR analysis relative to control; assay type: functional; outline: as §2
# [8] = target: Mitogen-activated protein kinase 1 and 3 (ERK2 and ERK1) (Mus musculus) (UniProt P63085+Q63844); test: Inhibition LPS-induced ERK1/2 phosphorylation at Thr202/Tyr204 in mouse RAW264.7 cells at 20 uM administered 30 mins prior to LPS challenge measured after 30 mins by Western blotting analysis; assay type: cell-based; outline: as §3
# Rattus norvegicus = test: Antiinflammatory activity in po dosed rat paw edema model assessed as inhibition of carrageenan-induced serum IL-1beta production administered 30 mins prior to carrageenan challenge measured after 6 hrs by ELISA relative to vehicle-treated control
# Transcription factor p65 (Mus musculus), sequence (Q04207 whole entry): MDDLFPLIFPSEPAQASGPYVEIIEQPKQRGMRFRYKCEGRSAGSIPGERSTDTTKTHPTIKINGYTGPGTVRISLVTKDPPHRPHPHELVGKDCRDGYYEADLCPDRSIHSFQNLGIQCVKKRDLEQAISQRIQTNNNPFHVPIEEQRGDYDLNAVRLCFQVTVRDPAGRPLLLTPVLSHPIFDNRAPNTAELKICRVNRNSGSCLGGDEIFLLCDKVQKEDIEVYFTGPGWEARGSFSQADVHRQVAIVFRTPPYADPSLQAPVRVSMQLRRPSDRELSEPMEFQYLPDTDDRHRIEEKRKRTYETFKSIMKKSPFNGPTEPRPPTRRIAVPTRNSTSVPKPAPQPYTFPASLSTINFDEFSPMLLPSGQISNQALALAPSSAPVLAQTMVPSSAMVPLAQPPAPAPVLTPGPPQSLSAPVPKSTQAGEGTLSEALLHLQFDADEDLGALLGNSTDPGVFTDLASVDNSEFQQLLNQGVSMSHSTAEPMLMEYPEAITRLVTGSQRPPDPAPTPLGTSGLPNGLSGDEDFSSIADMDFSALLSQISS
# JNK1/JNK2 (Mus musculus), sequence (Q91Y86 whole entry, looked up): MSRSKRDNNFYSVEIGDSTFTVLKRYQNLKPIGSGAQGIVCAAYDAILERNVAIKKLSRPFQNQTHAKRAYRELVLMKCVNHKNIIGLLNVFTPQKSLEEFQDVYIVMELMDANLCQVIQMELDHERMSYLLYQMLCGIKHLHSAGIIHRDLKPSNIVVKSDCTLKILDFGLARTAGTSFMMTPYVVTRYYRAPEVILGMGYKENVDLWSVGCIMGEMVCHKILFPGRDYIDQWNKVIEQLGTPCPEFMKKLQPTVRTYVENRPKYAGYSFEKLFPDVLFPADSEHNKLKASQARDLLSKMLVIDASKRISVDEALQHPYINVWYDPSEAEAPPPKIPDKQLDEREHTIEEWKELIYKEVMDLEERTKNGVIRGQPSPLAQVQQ
# JNK1/JNK2 (Mus musculus), sequence (Q9WTU6 whole entry, looked up): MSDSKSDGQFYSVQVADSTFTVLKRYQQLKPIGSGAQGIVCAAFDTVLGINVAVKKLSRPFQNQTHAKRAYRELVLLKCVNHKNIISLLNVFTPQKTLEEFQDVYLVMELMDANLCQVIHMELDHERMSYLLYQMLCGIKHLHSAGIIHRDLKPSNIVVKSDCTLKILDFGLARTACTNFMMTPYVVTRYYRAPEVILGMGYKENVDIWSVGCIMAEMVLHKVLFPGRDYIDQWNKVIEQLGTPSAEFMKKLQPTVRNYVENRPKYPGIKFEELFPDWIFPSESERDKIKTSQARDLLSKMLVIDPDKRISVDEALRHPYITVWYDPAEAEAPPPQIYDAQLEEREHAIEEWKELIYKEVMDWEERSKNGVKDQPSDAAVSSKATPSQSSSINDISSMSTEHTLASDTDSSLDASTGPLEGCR
# Mitogen-activated protein kinase 1 and 3 (ERK2 and ERK1) (Mus musculus), sequence (P63085 whole entry, looked up): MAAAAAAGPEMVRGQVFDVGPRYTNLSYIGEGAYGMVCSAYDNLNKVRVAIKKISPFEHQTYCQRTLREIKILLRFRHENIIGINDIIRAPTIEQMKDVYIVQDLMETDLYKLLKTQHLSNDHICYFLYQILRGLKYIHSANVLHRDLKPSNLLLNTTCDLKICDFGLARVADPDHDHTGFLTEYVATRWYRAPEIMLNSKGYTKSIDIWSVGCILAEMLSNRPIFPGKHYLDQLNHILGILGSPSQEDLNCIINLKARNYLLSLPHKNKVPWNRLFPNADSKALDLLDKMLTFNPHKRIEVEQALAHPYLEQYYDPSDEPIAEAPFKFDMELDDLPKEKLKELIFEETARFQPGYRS
# Mitogen-activated protein kinase 1 and 3 (ERK2 and ERK1) (Mus musculus), sequence (Q63844 whole entry, looked up): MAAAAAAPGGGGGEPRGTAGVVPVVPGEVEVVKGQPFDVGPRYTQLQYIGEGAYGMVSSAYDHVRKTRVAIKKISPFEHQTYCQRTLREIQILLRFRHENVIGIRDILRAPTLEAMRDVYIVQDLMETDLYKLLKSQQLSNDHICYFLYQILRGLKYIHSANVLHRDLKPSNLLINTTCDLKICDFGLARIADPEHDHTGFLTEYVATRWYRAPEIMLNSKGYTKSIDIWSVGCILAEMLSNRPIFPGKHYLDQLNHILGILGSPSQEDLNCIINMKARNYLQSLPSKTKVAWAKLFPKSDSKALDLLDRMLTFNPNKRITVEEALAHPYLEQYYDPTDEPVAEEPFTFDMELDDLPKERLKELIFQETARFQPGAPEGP
smiles,measurement,setting,value
C=C1C(=O)O[C@@H]2[C@@H]3[C@@]4(C=C[C@@]3(C)[C@]3(C4)C(=O)O[C@@H]4[C@H]5C(C)=CC[C@H]5[C@](C)(O)C[C@H](OC(C)=O)[C@H]43)[C@](C)(O)CC[C@@H]12,IC50,RAW264.7 [1],14.3 µM
same,inhibition,RAW264.7 [1],Dose-dependent effect
same,inhibition,[2],Active
same,fold change (FC),RAW264.7 [3],0.26
same,inhibition,RAW264.7 [3],Active
same,fold change (FC),JNK1/JNK2 (Mus musculus),0.71
same,inhibition,JNK1/JNK2 (Mus musculus),Active
same,inhibition in vivo at 10 mg/kg,Mus musculus,43%
same,fold change (FC),[4],0.49
same,fold change (FC),[5],0.16
same,fold change (FC),RAW264.7 [6],0.55
same,fold change (FC),RAW264.7 [7],0.21
same,fold change (FC),[8],0.79
same,inhibition,Rattus norvegicus,Dose-dependent effect
